This is an account of results in ChEMBL document CHEMBL4145591, “Phenotypic Screening To Discover Novel Chemical Series as Efficient Antihemorrhagic Agents” (ACS Med Chem Lett, 2018).

Active and inactive are the calls of the source. The rule behind the calls is not given here. A value given as a limit tells only on which side of the number the result lay.

Data set [1] in a line: Therapeutic index, ratio of LC50 for human THLE2 cells to EC50 for antifibrinolytic activity in human whole blood. Type of data set: toxicity. A digest of the protocol: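 THLE-2 healthy hepatic cells were exposed to compound for 72 hours and cell viability was read to give LC50. Antifibrinolytic EC50 came from thromboelastography in triplicate or duplicate. The index is LC50 relative to EC50, expressed in log units.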

A short description of data set [2]: Cytotoxicity against human THLE2 cells assessed as decrease in cell viability after 72 hrs by luminescence assay. Format: cell-based. As to conditions: THLE-2 cells, read-out: LC50. A digest of the protocol:
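Healthy human hepatic THLE-2 line; compounds incubated with cells for 72 hours, then viability measured. Cytotoxicity reported as LC50.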

For another data set, the target named is Stromelysin-2 (Homo sapiens, UniProt P09238). Put plainly: Inhibition of MMP10 (unknown origin) using fluorescently-labeled substrate measured every min for 1 min.
In the next data set the target is Stromelysin-1 (Homo sapiens, UniProt P08254). Put plainly: Inhibition of MMP3 (unknown origin) using fluorescently-labeled substrate measured every min for 1 min.
The nature of data set [3]: Solubility of the compound in saline solution at 10 mM. Format: physicochemical. Particulars: buffer, 10000 µM.
Data set [4] has as its target T1, Matrilysin (Homo sapiens) (UniProt P09237).
T1 sequence (whole entry): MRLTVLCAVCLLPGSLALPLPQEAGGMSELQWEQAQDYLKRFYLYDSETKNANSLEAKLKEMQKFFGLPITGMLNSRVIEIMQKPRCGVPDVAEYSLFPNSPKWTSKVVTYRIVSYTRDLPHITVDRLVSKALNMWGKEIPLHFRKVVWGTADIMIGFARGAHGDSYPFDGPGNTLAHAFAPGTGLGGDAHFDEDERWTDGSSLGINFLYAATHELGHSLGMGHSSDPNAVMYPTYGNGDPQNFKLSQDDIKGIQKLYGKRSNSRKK
Put plainly: Inhibition of recombinant human MMP7 at 10 uM after 45 mins by fluorescence assay.

Data set [5] has as its target Prothrombin (Homo sapiens) (UniProt P00734). The experiment in a line: Effect on human plasma thrombin activity at 0.01 to 10 uM using S2238 as substrate incubated for 15 mins followed by substrate addition measured after 30 mins.
In data set [6] the target is Tissue-type plasminogen activator (Homo sapiens) (UniProt P00750). The experiment in a line: Effect on tPA (unknown origin) activity at 0.01 to 10 uM incubated for 15 mins.
The target of data set [7] is Matrix metalloproteinase-14 (Homo sapiens) (UniProt P50281). Put plainly: Inhibition of recombinant human MMP14 at 10 uM after 60 mins by fluorescence assay.
A further data set is filed under the species Homo sapiens. The experiment in a line: Effect on plasminogen/tPA (unknown origin) activity assessed as plasmin generation at 0.01 to 10 uM using S2251 as substrate incubated for 15 mins followed by substrate addition measured after 30 mins.
The species named for data set [8] is Mus musculus. The experiment in a line: Potency index, ratio of bleeding time for tranexamic acid to bleeding time for test compound in tPA-induced C57Bl6 mouse hyperfibrinolytic tail bleeding model. Format: functional.
In data set [9] the test system is Mus musculus. Put plainly: Antifibrinolytic activity in tPA-induced C57Bl6 mouse hyperfibrinolytic tail bleeding model assessed as bleeding time at 1 mg/kg, iv administered for 5 mins post tPA challenge for 5 mins measured up to 30 mins by spectrophotometric method (reference value: 29.28 +/- 0.4 min). Type of data set: functional.

Chain of Stromelysin-1 (P08254 whole entry): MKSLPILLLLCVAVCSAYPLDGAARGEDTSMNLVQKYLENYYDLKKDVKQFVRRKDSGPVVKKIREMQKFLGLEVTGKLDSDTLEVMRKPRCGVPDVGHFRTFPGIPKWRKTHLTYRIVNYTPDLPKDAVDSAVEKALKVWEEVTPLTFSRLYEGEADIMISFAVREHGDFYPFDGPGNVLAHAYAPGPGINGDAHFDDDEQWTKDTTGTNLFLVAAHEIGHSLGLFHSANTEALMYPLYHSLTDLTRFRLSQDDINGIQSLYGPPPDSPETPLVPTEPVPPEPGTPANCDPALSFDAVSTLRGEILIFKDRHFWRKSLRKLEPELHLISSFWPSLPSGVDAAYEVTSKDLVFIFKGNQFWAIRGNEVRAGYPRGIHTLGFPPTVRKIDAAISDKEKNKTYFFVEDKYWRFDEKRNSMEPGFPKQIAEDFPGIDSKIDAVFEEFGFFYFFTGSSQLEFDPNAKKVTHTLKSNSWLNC
Chain of Stromelysin-2 (P09238 whole entry): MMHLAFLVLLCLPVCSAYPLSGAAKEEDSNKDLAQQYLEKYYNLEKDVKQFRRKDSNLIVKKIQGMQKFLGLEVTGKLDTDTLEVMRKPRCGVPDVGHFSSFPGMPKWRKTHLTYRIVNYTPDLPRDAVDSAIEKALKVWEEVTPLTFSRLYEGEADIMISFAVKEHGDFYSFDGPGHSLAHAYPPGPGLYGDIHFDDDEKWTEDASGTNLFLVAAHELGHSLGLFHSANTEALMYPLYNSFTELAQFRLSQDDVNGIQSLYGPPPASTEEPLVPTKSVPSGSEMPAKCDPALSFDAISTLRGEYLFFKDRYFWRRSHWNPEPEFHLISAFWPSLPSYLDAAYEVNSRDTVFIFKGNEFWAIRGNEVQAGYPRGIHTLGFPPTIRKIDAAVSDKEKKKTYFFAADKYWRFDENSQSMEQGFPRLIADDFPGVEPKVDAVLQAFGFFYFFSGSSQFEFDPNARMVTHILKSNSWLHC
Chain of Tissue-type plasminogen activator (Homo sapiens) (P00750 36-562 limits assumed): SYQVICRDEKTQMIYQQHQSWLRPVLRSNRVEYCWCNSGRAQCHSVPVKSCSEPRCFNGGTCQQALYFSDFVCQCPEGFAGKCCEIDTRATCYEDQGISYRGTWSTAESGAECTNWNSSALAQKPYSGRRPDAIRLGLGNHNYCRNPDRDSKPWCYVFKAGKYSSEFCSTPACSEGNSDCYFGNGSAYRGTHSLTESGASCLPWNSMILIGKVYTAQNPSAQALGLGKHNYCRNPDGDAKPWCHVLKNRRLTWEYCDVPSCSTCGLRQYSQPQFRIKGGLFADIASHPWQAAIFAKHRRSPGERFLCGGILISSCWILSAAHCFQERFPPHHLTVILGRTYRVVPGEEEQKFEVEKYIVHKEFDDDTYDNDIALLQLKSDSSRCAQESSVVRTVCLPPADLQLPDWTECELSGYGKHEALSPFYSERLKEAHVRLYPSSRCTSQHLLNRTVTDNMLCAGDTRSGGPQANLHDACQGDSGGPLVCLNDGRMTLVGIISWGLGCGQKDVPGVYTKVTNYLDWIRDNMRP

Turning to `Nc1ccc(-c2ccccc2)cc1NC(=O)C1(S(=O)(=O)c2ccc(Oc3ccc(OC(F)(F)F)cc3)cc2)CCC2(CCNCC2)C1` (stereo not drawn), in data set [1], the “log(ratio)” value was “>= 0.946”. In data set [2], the CC50 at 72 h came to 3.53 µM. The IC50 against Stromelysin-2 and against Stromelysin-1 was over 10 µM each time.
Consider `Nc1ccccc1NC(=O)C1(S(=O)(=O)c2ccccc2NC2CCCCC2)CCC2(CCNCC2)C1` (stereo not drawn), for which the IC50 on Stromelysin-2 and on Stromelysin-1 was over 10 µM throughout. Moreover, in data set [3], the solubility entry is “Soluble”.
As for `COc1ccc(Oc2ccc(S(=O)(=O)C3(C(=O)Nc4ccccc4N)CCC4(CCNCC4)C3)cc2Cl)cc1` (stereo not drawn), the IC50 at Stromelysin-2 and at Stromelysin-1 was over 10 µM throughout.
In the case of `CCCN1CCC2(CC1)CCC(C(=O)Nc1ccccc1N)(S(=O)(=O)c1ccc(Oc3ccc(OC(F)(F)F)cc3)cc1)C2` (stereo not drawn), the inhibition entry in data set [4] and in data set [7] was “inactive” in each case. Also, the “log(ratio)” value in [1] is listed as “>= 0.993”. For the same molecule, the result (in data set [5]; in data set [6]; in the data set listed under Homo sapiens) was inactive. In addition, in data set [2], the CC50 at 72 h was found to be 3.94 µM. Besides, the IC50 on Stromelysin-2 and against Stromelysin-1 was over 10 µM in each case. Further, the “fold change (FC)” value in the data set filed under Mus musculus [8] came out at 3. Besides, the Time in the data set on Mus musculus [9] was 3.61 min.
Regarding `Nc1ccccc1NC(=O)C1(S(=O)(=O)c2ccc(Oc3ccc(OC(F)(F)F)cc3)c(Cl)c2)CCC2(CCNCC2)C1` (stereo not drawn), the IC50 against Stromelysin-2 and at Stromelysin-1 was over 10 µM each time.
For the molecule `CNC(=O)NC(=O)C1(S(=O)(=O)c2ccc(OC)c(Cl)c2)CCC2(CCNCC2)C1` (stereo not drawn), the IC50 against Stromelysin-2 and on Stromelysin-1 was over 10 µM in each case.
For `O=S(=O)(c1ccc(Oc2ccc(OC(F)(F)F)cc2)cc1)C1CCC2(CCNCC2)C1` (stereo not drawn), the IC50 against Stromelysin-2 and at Stromelysin-1 was over 10 µM in each case.
For the molecule `O=C(O)C1(S(=O)(=O)c2ccc(Oc3ccc(OC(F)(F)F)cc3)cc2)CCC2(CCNCC2)C1` (stereo not drawn), the IC50 against Stromelysin-2 and against Stromelysin-1 was over 10 µM throughout.
Consider `CNC(=O)NC(=O)C1(S(=O)(=O)c2ccc(Oc3ccc(OC(F)(F)F)cc3)cc2)CCC2(CCNCC2)C1` (stereo not drawn), for which the “log(ratio)” value in data set [1] is recorded as “>= 1.607”. The CC50 at 72 h in data set [2] was 16.2 µM. Also, the IC50 on Stromelysin-2 and against Stromelysin-1 was over 10 µM each time. Further, the solubility result in data set [3] is “Soluble”. Further, the Time in the data set on Mus musculus [9] is reported as 20.24 min.
Take `O=C(Nc1nccs1)C1(S(=O)(=O)c2ccc(Oc3ccc(OC(F)(F)F)cc3)cc2)CCC2(CCNCC2)C1` (stereo not drawn): the IC50 against Stromelysin-2 and at Stromelysin-1 was over 10 µM each time.
Consider `Nc1ccc(-c2cccs2)cc1NC(=O)C1(S(=O)(=O)c2ccc(Oc3ccc(OC(F)(F)F)cc3)cc2)CCC2(CCNCC2)C1` (stereo not drawn), for which the “log(ratio)” value in data set [1] turned out to be 0.493. For the same molecule, the CC50 at 72 h in [2] stood at 2.8 µM. The IC50 on Stromelysin-2 and against Stromelysin-1 was over 10 µM in each case.
Consider `Nc1ccc(F)cc1NC(=O)C1(S(=O)(=O)c2ccc(Oc3ccc(OC(F)(F)F)cc3)cc2)CCC2(CCNCC2)C1` (stereo not drawn), for which the IC50 against Stromelysin-2 and against Stromelysin-1 was over 10 µM throughout.
`O=C(Nc1ccccc1O)C1(S(=O)(=O)c2ccc(Oc3ccc(OC(F)(F)F)cc3)cc2)CCC2(CCNCC2)C1` (stereo not drawn): the IC50 at Stromelysin-2 and at Stromelysin-1 was over 10 µM each time.
With `O=C(Nc1ccccn1)C1(S(=O)(=O)c2ccc(Oc3ccc(OC(F)(F)F)cc3)cc2)CCC2(CCNCC2)C1` (stereo not drawn), the IC50 at Stromelysin-2 and against Stromelysin-1 was over 10 µM in each case.
As for `C#CCCCN1CCC2(CC1)CCC(C(=O)Nc1ccccc1N)(S(=O)(=O)c1ccc(C(=O)c3ccccc3)cc1)C2` (stereo not drawn), the inhibition result in data set [4] and in data set [7] was “inactive” each time. The CC50 at 72 h in data set [2] turned out to be 43.5 µM. For the same molecule, the IC50 at Stromelysin-2 and against Stromelysin-1 was over 10 µM throughout.
As to `Nc1ccccc1NC(=O)C1(S(=O)(=O)c2ccc(NC3CCCCC3)cc2)CCC2(CCNCC2)C1` (stereo not drawn), in data set [1], the “log(ratio)” value is listed as “>= 2.039”. Besides, in data set [2], the CC50 at 72 h was 43.8 µM. The IC50 against Stromelysin-2 and at Stromelysin-1 was over 10 µM each time. In addition, in data set [3], the solubility result is “Soluble”. Moreover, the Time in the data set on Mus musculus [9] amounted to 6.58 min.
Regarding `CN(C)S(=O)(=O)NC(=O)C1(S(=O)(=O)c2ccc(Oc3ccc(OC(F)(F)F)cc3)cc2)CCC2(CCNCC2)C1` (stereo not drawn), the IC50 against Stromelysin-2 and at Stromelysin-1 was over 10 µM throughout.
As for `COc1ccc(S(=O)(=O)C2(C(=O)Nc3cc(-c4ccccc4)ccc3N)CCC3(CCNCC3)C2)cc1Cl` (stereo not drawn), the IC50 at Stromelysin-2 and against Stromelysin-1 was over 10 µM in each case.
As to `COc1ccc(S(=O)(=O)C2(C(=O)Nc3ccccc3N)CCC3(CCNCC3)C2)cc1Cl` (stereo not drawn), the half-maximal inhibitory concentration (IC50) at Stromelysin-2 and against Stromelysin-1 was over 10 µM throughout.
As to `COc1ccc(N)c(NC(=O)C2(S(=O)(=O)c3ccc(Oc4ccc(OC(F)(F)F)cc4)cc3)CCC3(CCNCC3)C2)c1` (stereo not drawn), the IC50 at Stromelysin-2 and against Stromelysin-1 was over 10 µM throughout.
On to `O=C(Oc1ccccc1)C1(S(=O)(=O)c2ccc(Oc3ccc(OC(F)(F)F)cc3)cc2)CCC2(CCNCC2)C1` (stereo not drawn), for which, in [1], the “log(ratio)” value is recorded as 0.637. In addition, the CC50 at 72 h in [2] turned out to be 3.9 µM. The half-inhibitory concentration (IC50) on Stromelysin-2 and against Stromelysin-1 was over 10 µM throughout.
Turning to `O=C1CN(C(=O)C2(S(=O)(=O)c3ccc(Oc4ccc(OC(F)(F)F)cc4)cc3)CCC3(CCNCC3)C2)CCN1` (stereo not drawn), the IC50 against Stromelysin-2 and at Stromelysin-1 was over 10 µM in each case.
Take `Nc1ccccc1NC(=O)C1(S(=O)(=O)c2ccc(Oc3ccc(OC(F)(F)F)cc3)cc2)CCC2(CCNCC2)C1` (stereo not drawn): the “log(ratio)” value in data set [1] is on record as 0.904. The CC50 at 72 h in [2] was found to be 7.22 µM. The IC50 against Stromelysin-2 and against Stromelysin-1 was over 10 µM throughout.
With `CCCN1CCC2(CC1)CCC(C(=O)NC(=O)NC)(S(=O)(=O)c1ccc(Oc3ccc(OC(F)(F)F)cc3)cc1)C2` (stereo not drawn), the IC50 on Stromelysin-2 and on Stromelysin-1 was over 10 µM in each case.
For the molecule `CON(C)C(=O)C1(S(=O)(=O)c2ccc(Oc3ccc(OC(F)(F)F)cc3)cc2)CCC2(CCNCC2)C1` (stereo not drawn), the IC50 at Stromelysin-2 and against Stromelysin-1 was over 10 µM throughout.
Take `COC(=O)C1(S(=O)(=O)c2ccc(Oc3ccc(OC(F)(F)F)cc3)cc2)CCC2(CCNCC2)C1` (stereo not drawn): the IC50 at Stromelysin-2 and against Stromelysin-1 was over 10 µM in each case.
For `O=S(=O)(c1ccc(Oc2ccc(OC(F)(F)F)cc2)cc1)C1(CO)CCC2(CCNCC2)C1` (stereo not drawn), the IC50 on Stromelysin-2 and against Stromelysin-1 was over 10 µM in each case.
Consider `CNC(=O)NC(=O)C1(S(=O)(=O)c2ccc(Oc3ccc(OC)cc3)c(Cl)c2)CCC2(CCNCC2)C1` (stereo not drawn), for which the IC50 on Stromelysin-2 and against Stromelysin-1 was over 10 µM in each case.
For the molecule `Cc1ccc(-c2ccc(N)c(NC(=O)C3(S(=O)(=O)c4ccc(Oc5ccc(OC(F)(F)F)cc5)cc4)CCC4(CCNCC4)C3)c2)o1` (stereo not drawn), the IC50 at Stromelysin-2 and against Stromelysin-1 was over 10 µM in each case.
With `O=C(OCc1ccccc1)C1(S(=O)(=O)c2ccc(Oc3ccc(OC(F)(F)F)cc3)cc2)CCC2(CCNCC2)C1` (stereo not drawn), the IC50 against Stromelysin-2 and at Stromelysin-1 was over 10 µM throughout.
In the case of `CS(=O)(=O)NC(=O)C1(S(=O)(=O)c2ccc(Oc3ccc(OC(F)(F)F)cc3)cc2)CCC2(CCNCC2)C1` (stereo not drawn), the IC50 against Stromelysin-2 and on Stromelysin-1 was over 10 µM each time.
Consider `NC(=O)C1(S(=O)(=O)c2ccc(Oc3ccc(OC(F)(F)F)cc3)cc2)CCC2(CCNCC2)C1` (stereo not drawn), for which the IC50 against Stromelysin-2 and on Stromelysin-1 was over 10 µM in each case.

The term IC50 denotes the concentration at which inhibition is half-maximal. A low value points to greater potency.
